# Experiments:
# [1] = tested on: HeLa cells; conditions: read-out: IC50 against HeLa cells; cited from earlier work
# [2] = tested on: A549 adenocarcinomic human alveolar basal epithelial cells; test: IC50 proliferation assay; assay type: cell-based; conditions: A549, 72 h, read-out: A549 cancer cell line activity (IC50)
# Method in brief: (§1)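 Cells were grown at 37 °C in 5% CO2 in RPMI 1640 or DMEM with 10% heat-inactivated FBS and 1% glutamine, then seeded in 96-well plates the afternoon before treatment. About 18 h later, the test compound was semi-serially diluted in DMSO, then in growth medium, and added. After 72 h, WST-1 was added and plates were read after a further 4 h at 37 °C. Assays were run in triplicate.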
# [3] = tested on: various cancer cell lines; test: Cancer cell line screening, all cell lines together; assay type: cell-based, human; conditions: for IC50: Homo sapiens, read-out: IC50 in cancer cell lines, lowest value
# [4] = tested on: MOLM-14 acute monocytic leukemia cells; test: IC50 proliferation assay; assay type: cell-based; conditions: Homo sapiens, MOLM-14, 72 h, read-out: MOLM14 cancer cell line activity (IC50)
# Method in brief: as §1
# [5] = tested on: female nude mice; test: Maximum tolerated dose assay; assay type: in vivo
# [6] = Stability in human serum; assay type: in vitro ADME; conditions: pooled human serum, up to 24 hours
# Method in brief: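 The test compound came from a 1 mg/mL anhydrous DMSO stock and was incubated in pooled human serum […]. It followed the same workflow as the buffer test. Timed aliquots were taken up to 24 h and compared by TLC against a verified standard. Aliquots were then extracted with two chloroform portions, the solvent was removed, and the residue was analysed by 1H NMR to verify TLC.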
# [7] = Aqueous benchtop stability in phosphate buffer; assay type: physicochemical; conditions: 25 μg/mL, pH 5.0, 7.0 and 7.5, room temperature, up to 24 hours
# Method in brief: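 Test compound at 1 mg/mL in anhydrous DMSO (stock) was spiked into phosphate buffer at 25 μg/mL, at pH 5.0, 7.0 and 7.5, and stirred at room temperature. Aliquots were taken at 0, 0.25, 0.5, 1, 4, 8 and 24 h and checked by TLC against a verified standard. Aliquots were then extracted twice with chloroform, and the residue was examined by 1H NMR to confirm the TLC findings.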
# [8] = Aqueous benchtop stability at CCPC; assay type: physicochemical; conditions: LC/MS; for deviation of recovered from expected concentration in aqueous solution: 5-500 ng/mL in 1:1 acetonitrile/Millipore H2O
# Method in brief: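 Prodrug and its parent were spiked at 5, 12.5, 25, 50, 125, 250 and 500 ng/mL into 1:1 acetonitrile/Millipore water. Both analytes were measured by LC/MS. Concentrations were quantified against a previously constructed calibration curve at the same concentrations.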
# [9] = tested on: γ-H2Ax in MOLM-14 cells; test: Gamma-H2Ax DNA damage assay in MOLM-14 cells; assay type: cell-based, human; conditions: MOLM-14 cells grown in 0.5 and 4 μM for 24 hours
# Method in brief: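 MOLM-14 cells were seeded the evening before at 1×10^5 cells/mL in RPMI 1640/10% FBS. Controls were DMSO and 6.0 Gy gamma irradiation (collected after 1 h); treated cells were collected after 24 h. Cells were washed in PBS/2% serum, cytospun at 1.5×10^5 cells/slide, fixed 15 min in 4% PFA, permeabilised (Triton X-100 buffer), and blocked overnight in 10% FBS/PBS/0.1% Triton. Staining used anti-γ-H2Ax plus DyLight anti-mouse secondary with DAPI mount; slides were examined by fluorescence microscopy.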
# [10] = Mouse model pharmacokinetic study; conditions: in vivo, 10 mg/kg
# Method in brief: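 Mouse plasma was analysed by a validated LC/MS/MS assay. Proteins were precipitated with an equal volume of acetonitrile after adding an internal standard (a related analogue, final 1000 ng/mL), then vortexed 10 min and centrifuged at 14,000 rpm. Standard ranges were 1–1,000 ng/mL for parent and 10–10,000 ng/mL for prodrug. Separation used a C18 column with a 0.1% formic acid/acetonitrile gradient at 1 mL/min. Detection was positive electrospray on a triple quadrupole.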
# [11] = Mouse plasma stability; assay type: in vitro ADME
# Method in brief: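 Mouse plasma was spiked with 500 ng/mL prodrug and assayed for both prodrug and parent at 0, 5, 15, 30, 45, 60 and 90 min. Conversion was expressed as analyte counts to avoid differences between the two standard curves.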
Structure (SMILES),IC50 [1],IC50 [3],stability in human serum [6],aqueous stability in phosphate buffer [7],deviation of recovered from expected concentration in aqueous solution [8],other results
"Clc1nc(Cl)c2[nH]ccc2n1 [Compound 5, 2,4-Dichloro-5H-pyrrolo[3,2-d]pyrimidine]",19 ± 3 µM,≥ 0.014 µM,,,,IC50 [2]: 14.5 ± 3.5 µM; IC50 [4]: 9.5 ± 3.1 µM
"Clc1nc(Cl)c2[nH]cc(Br)c2n1 [Compound 6, 7-Bromo-2,4-dichloro-5H-pyrrolo[3,2-d]pyrimidine]",0.92 ± 0.04 µM,≥ 0.014 µM,stable,stable,,"toxicity relative to 7 ([5]; female, nude, mouse, in vivo): 2 fold"
"Clc1nc(Cl)c2[nH]cc(I)c2n1 [Compound 7, 2,4-Dichloro-7-iodo-5H-pyrrolo[3,2-d]pyrimidine]",,≥ 0.014 µM,stable,stable,≤ 5.7%,"DNA damage (γ-H2Ax staining) [9]: significant DNA damage; time to little to no detection of the compound in mouse plasma [10]: ≤ 70 min; deviation in plasma over the time frame investigated ([11]; mouse plasma, 0-90 minutes): 5.7%; stability in plasma ([11]; mouse plasma, time frame investigated (0-90 minutes)): excellent stability"
"Clc1nc(Cl)c2c(n1)c(I)cn2COCc1ccccc1 [Compound 8, 5-((Benzyloxy)methyl)-2,4-dichloro-7-iodo-pyrrolo[3,2-d]pyrimidine]",,,,,,"decrease of activity compared to the parent ([3]; fold, versus parent 7, Table 1 cell lines): ten-fold"
"Cc1ccc(S(=O)(=O)n2cc(I)c3nc(Cl)nc(Cl)c32)cc1 [Compound 9, 2,4-Dichloro-7-iodo-5-tosyl-pyrrolo[3,2-d]pyrimidine]",,,,stable,15.8%,"hydrolysis of 9 to 7 in aqueous solution ([8]; 1:1 acetonitrile/Millipore H2O): no observed hydrolysis; increase in maximum tolerated dose compared to parent compound 7 ([5]; fold, versus 7): four-fold; time to undetectable in biological media ([11]; biological media (Figure 4, mouse plasma)): ≤ 1 hour; conversion of 9 to 7 in mouse plasma ([11]; mouse plasma spiked with 500 ng/mL, 0-90 minutes): Significant conversion"
